Data taken from ChEMBL document CHEMBL3351385, “Synthesis and preliminary mechanistic evaluation of 5-(p-tolyl)-1-(quinolin-2-yl)pyrazole-3-carboxylic acid amides with potent antiproliferative activity on human cancer cell lines” (Eur J Med Chem, 2014).
Activity calls are given as the source filed them. The rule behind the calls is not given here.

Key:
[1] = Cytotoxicity against human HuH7 cells after 72 hrs by SRB assay; assay type: functional, cell-based; settings: Huh-7, 72 h
Summary of the method: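 Cells kept in DMEM with 10% FCS and penicillin/streptomycin at 37°C, 5% CO2. 2000–3000 cells/well were seeded, and medium was refreshed the next day. DMSO solutions were added over 2.5–40 µM with matched DMSO-only controls for 72 h. Cells were then TCA-fixed, stained with 0.4% SRB in 1% acetic acid, solubilized in 10 mM Tris pH 8 and read at 515 nm. Data were normalized to DMSO wells and expressed as mean ±SD.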

Huh-7 = experiment: Induction of autophagy in human HuH7 cells assessed as increase in LC3-2 formation at cytotoxic IC50 level after 72 hrs by Western blotting method; assay type: functional, cell-based
[2] = Induction of cell cycle arrest in human Mahlavu cells assessed as accumulation at S phase at cytotoxic IC50 level after 48 hrs by propidium iodide staining based FACS method; assay type: functional
[3] = Induction of cell cycle arrest in human HuH7 cells assessed as accumulation at G2/M phase at cytotoxic IC50 level after 48 hrs by propidium iodide staining based FACS method; assay type: functional, Huh-7
Summary of the method: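 Huh7 cells were seeded at 150,000–300,000 per 100-mm dish and left 24 h. […] Cells were stained with a propidium iodide-containing cell cycle reagent, and subG1, G0/G1, S and G2/M fractions were scored by flow cytometry.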

[4] = target: Mitogen-activated protein kinase 7 (Homo sapiens) (UniProt Q13164); experiment: Inhibition of ERK5 (unknown origin) assessed as remaining enzyme activity at 10 uM by radioactive [33P]-ATP filter binding assay
Summary of the method: (§1)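 A single 10 µM concentration was tested across a 140-kinase panel. Activity was measured by a radioactive 33P-ATP filter-binding assay run at the International Center for Kinase Profiling, University of Dundee.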

[5] = target: Mitogen-activated protein kinase 8 (Homo sapiens) (UniProt P45983); experiment: Inhibition of JNK1 (unknown origin) assessed as remaining enzyme activity at 10 uM by radioactive [33P]-ATP filter binding assay
[6] = target: Mitogen-activated protein kinase 9 (Homo sapiens) (UniProt P45984); experiment: Inhibition of JNK2 (unknown origin) assessed as remaining enzyme activity at 10 uM by radioactive [33P]-ATP filter binding assay
[7] = target: Mitogen-activated protein kinase 14 (Homo sapiens) (UniProt Q16539); experiment: Inhibition of p38alpha (unknown origin) assessed as remaining enzyme activity at 10 uM by radioactive [33P]-ATP filter binding assay
[8] = target: Death-associated protein kinase 1 (Homo sapiens) (UniProt P53355); experiment: Inhibition of DAPK1 (unknown origin) assessed as remaining enzyme activity at 10 uM by radioactive [33P]-ATP filter binding assay; summary of the method: as §1
[9] = target: Glycogen synthase kinase-3 beta (Homo sapiens) (UniProt P49841); experiment: Inhibition of GSK3beta (unknown origin) assessed as remaining enzyme activity at 10 uM by radioactive [33P]-ATP filter binding assay
[10] = target: CDK9/cyclin T1 (Homo sapiens) (UniProt O60563+P50750); experiment: Inhibition of CDK9/Cyclin-T1 (unknown origin) assessed as remaining enzyme activity at 10 uM by radioactive [33P]-ATP filter binding assay; assay type: protein-complex assay; summary of the method: as §1
[11] = target: Tyrosine-protein kinase Yes (Homo sapiens) (UniProt P07947); experiment: Inhibition of YES1 (unknown origin) assessed as remaining enzyme activity at 10 uM by radioactive [33P]-ATP filter binding assay
[12] = target: Tyrosine-protein kinase JAK2 (Homo sapiens) (UniProt O60674); experiment: Inhibition of JAK2 (unknown origin) assessed as remaining enzyme activity at 10 uM by radioactive [33P]-ATP filter binding assay
[13] = target: Ephrin type-B receptor 1 (Homo sapiens) (UniProt P54762); experiment: Inhibition of EPHB1 (unknown origin) assessed as remaining enzyme activity at 10 uM by radioactive [33P]-ATP filter binding assay; summary of the method: as §1
[14] = target: Ephrin type-B receptor 2 (Homo sapiens) (UniProt P29323); experiment: Inhibition of EPHB2 (unknown origin) assessed as remaining enzyme activity at 10 uM by radioactive [33P]-ATP filter binding assay; summary of the method: as §1
[15] = target: Insulin receptor (Homo sapiens) (UniProt P06213); experiment: Inhibition of IR (unknown origin) assessed as remaining enzyme activity at 10 uM by radioactive [33P]-ATP filter binding assay
[16] = target: Insulin receptor-related protein (Homo sapiens) (UniProt P14616); experiment: Inhibition of IRR (unknown origin) assessed as remaining enzyme activity at 10 uM by radioactive [33P]-ATP filter binding assay
[17] = target: Vascular endothelial growth factor receptor (Homo sapiens) (UniProt P17948+P35916+P35968); experiment: Inhibition of VEGFR (unknown origin) assessed as remaining enzyme activity at 10 uM by radioactive [33P]-ATP filter binding assay; assay type: protein assay
[18] = target: Serine/threonine-protein kinase BRSK2 (Homo sapiens) (UniProt Q8IWQ3); experiment: Inhibition of BRSK2 (unknown origin) assessed as remaining enzyme activity at 10 uM by radioactive [33P]-ATP filter binding assay; summary of the method: as §1
[19] = target: Serine/threonine-protein kinase SIK3 (Homo sapiens) (UniProt Q9Y2K2); experiment: Inhibition of SIK3 (unknown origin) assessed as remaining enzyme activity at 10 uM by radioactive [33P]-ATP filter binding assay
[20] = target: Tau-tubulin kinase 2 (Homo sapiens) (UniProt Q6IQ55); experiment: Inhibition of TTBK2 (unknown origin) assessed as remaining enzyme activity at 10 uM by radioactive [33P]-ATP filter binding assay
[21] = target: Dual specificity tyrosine-phosphorylation-regulated kinase 3 (Homo sapiens) (UniProt O43781); experiment: Inhibition of DYRK3 (unknown origin) assessed as remaining enzyme activity at 10 uM by radioactive [33P]-ATP filter binding assay; summary of the method: as §1
[22] = target: Serine/threonine-protein kinase TBK1 (Homo sapiens) (UniProt Q9UHD2); experiment: Inhibition of TBK1 (unknown origin) assessed as remaining enzyme activity at 10 uM by radioactive [33P]-ATP filter binding assay
[23] = target: SRSF protein kinase 1 (Homo sapiens) (UniProt Q96SB4); experiment: Inhibition of SRPK1 (unknown origin) assessed as remaining enzyme activity at 10 uM by radioactive [33P]-ATP filter binding assay
[24] = target: Mitogen-activated protein kinase kinase kinase kinase 3 (Homo sapiens) (UniProt Q8IVH8); experiment: Inhibition of MAP4K3 (unknown origin) assessed as remaining enzyme activity at 10 uM by radioactive [33P]-ATP filter binding assay
[25] = target: Serine/threonine-protein kinase OSR1 (Homo sapiens) (UniProt O95747); experiment: Inhibition of OSR1 (unknown origin) assessed as remaining enzyme activity at 10 uM by radioactive [33P]-ATP filter binding assay
[26] = target: Serine/threonine-protein kinase 16 (Homo sapiens) (UniProt O75716); experiment: Inhibition of MPSK1 (unknown origin) assessed as remaining enzyme activity at 10 uM by radioactive [33P]-ATP filter binding assay
[27] = target: TGF-beta receptor type-1 (Homo sapiens) (UniProt P36897); experiment: Inhibition of TGFBR1 (unknown origin) assessed as remaining enzyme activity at 10 uM by radioactive [33P]-ATP filter binding assay
TGF-beta receptor type-1 (Homo sapiens), sequence (P36897 whole entry): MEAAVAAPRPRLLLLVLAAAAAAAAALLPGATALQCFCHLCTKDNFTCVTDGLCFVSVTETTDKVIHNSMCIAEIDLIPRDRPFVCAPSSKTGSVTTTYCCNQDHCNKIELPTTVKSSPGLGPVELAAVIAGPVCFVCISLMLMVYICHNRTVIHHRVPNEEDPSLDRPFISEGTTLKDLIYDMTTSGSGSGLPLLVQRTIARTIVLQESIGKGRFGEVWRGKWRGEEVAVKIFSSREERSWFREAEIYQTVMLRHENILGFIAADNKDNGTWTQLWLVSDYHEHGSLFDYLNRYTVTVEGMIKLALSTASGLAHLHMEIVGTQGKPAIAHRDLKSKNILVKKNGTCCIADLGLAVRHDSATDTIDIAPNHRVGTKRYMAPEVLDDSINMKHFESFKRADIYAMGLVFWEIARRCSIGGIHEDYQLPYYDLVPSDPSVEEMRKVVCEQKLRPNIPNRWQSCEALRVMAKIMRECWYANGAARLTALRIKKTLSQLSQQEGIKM

Mitogen-activated protein kinase 9 (Homo sapiens), sequence (P45984 whole entry, looked up): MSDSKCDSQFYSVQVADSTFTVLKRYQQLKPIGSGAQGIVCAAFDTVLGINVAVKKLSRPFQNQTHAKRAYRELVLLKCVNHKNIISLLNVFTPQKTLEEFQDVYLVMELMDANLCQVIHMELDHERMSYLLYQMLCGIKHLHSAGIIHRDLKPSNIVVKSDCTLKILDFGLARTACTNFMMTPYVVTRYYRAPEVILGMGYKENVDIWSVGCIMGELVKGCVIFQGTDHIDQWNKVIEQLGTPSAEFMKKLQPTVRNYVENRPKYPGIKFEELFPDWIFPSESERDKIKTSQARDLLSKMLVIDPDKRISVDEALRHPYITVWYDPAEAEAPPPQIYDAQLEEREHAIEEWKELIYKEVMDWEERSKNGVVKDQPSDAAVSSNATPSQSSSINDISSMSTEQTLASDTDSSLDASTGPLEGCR
SRSF protein kinase 1 (Homo sapiens), sequence (Q96SB4 whole entry): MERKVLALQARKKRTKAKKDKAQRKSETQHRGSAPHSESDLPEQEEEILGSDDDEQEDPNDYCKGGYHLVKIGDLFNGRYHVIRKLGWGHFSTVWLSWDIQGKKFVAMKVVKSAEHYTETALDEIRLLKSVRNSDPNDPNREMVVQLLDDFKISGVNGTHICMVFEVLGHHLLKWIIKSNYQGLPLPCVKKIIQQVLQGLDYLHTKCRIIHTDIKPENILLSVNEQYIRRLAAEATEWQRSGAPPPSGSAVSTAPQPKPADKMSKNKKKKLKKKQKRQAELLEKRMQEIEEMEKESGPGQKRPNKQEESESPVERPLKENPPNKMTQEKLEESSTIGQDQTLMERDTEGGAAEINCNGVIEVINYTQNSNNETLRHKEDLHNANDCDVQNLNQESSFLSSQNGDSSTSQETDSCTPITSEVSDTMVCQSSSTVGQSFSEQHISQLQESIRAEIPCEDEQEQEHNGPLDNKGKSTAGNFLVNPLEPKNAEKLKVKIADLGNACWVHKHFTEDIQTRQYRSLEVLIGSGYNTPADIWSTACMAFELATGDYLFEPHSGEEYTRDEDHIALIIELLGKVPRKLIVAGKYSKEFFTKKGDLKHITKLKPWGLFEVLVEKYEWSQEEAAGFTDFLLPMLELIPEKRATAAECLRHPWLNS
Serine/threonine-protein kinase SIK3 (Homo sapiens), sequence (Q9Y2K2 whole entry, looked up): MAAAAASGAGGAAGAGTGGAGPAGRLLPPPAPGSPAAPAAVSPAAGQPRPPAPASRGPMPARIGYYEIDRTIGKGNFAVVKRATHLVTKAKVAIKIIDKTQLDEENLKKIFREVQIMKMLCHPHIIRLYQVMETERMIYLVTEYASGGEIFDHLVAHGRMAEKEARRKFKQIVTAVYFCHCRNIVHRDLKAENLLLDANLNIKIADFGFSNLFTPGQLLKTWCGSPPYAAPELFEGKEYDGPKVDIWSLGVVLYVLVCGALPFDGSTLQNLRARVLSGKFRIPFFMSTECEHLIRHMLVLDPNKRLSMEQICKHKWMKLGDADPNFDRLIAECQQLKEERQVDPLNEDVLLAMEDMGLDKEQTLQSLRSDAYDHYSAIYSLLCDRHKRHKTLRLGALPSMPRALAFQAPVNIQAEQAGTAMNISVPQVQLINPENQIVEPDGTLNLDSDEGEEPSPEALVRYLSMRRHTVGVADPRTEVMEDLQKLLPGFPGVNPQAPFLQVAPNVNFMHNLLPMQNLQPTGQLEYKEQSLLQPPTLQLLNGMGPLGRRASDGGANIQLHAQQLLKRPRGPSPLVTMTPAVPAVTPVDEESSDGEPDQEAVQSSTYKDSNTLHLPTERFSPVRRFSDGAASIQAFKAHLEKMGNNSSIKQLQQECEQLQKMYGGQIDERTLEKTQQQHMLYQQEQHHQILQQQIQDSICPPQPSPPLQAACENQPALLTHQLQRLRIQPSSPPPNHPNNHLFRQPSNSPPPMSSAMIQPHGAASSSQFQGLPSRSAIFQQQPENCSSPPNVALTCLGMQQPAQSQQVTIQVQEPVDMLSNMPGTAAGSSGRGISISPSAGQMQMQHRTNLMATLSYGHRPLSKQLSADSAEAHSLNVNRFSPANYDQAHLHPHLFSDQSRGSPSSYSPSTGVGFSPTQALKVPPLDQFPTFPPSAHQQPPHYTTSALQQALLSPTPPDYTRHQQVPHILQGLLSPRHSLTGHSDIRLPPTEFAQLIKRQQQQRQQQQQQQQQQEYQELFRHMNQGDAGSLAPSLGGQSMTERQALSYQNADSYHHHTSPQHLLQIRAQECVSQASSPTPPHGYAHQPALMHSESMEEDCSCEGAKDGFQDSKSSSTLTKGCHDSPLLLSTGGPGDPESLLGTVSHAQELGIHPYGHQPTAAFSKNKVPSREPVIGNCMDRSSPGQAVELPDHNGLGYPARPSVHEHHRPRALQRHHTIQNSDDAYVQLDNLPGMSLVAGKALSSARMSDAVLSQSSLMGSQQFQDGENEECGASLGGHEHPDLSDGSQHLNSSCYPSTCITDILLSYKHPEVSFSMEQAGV
Mitogen-activated protein kinase 7 (Homo sapiens), sequence (Q13164 2-816 limits assumed): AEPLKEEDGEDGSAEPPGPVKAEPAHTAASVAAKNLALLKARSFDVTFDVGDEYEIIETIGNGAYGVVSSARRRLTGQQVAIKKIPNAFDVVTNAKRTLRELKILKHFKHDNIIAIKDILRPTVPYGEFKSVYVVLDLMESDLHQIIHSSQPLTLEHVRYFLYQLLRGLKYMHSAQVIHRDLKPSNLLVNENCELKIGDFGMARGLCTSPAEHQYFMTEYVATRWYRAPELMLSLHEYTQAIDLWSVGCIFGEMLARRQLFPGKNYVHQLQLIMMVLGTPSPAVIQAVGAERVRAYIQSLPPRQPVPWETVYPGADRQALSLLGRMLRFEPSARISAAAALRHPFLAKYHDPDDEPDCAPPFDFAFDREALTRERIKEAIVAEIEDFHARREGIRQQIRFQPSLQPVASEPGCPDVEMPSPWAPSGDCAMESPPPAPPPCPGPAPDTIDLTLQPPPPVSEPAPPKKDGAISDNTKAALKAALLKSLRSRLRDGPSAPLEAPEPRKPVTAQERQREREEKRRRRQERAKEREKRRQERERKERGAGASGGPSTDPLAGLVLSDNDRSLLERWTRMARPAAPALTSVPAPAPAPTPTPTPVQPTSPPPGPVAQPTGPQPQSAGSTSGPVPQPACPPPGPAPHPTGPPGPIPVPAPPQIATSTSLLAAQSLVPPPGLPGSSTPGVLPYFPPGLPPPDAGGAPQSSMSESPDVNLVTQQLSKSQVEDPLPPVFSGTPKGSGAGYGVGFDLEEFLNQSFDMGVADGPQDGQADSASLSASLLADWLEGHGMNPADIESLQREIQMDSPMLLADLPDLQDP
Ephrin type-B receptor 2 (Homo sapiens), sequence (P29323 whole entry): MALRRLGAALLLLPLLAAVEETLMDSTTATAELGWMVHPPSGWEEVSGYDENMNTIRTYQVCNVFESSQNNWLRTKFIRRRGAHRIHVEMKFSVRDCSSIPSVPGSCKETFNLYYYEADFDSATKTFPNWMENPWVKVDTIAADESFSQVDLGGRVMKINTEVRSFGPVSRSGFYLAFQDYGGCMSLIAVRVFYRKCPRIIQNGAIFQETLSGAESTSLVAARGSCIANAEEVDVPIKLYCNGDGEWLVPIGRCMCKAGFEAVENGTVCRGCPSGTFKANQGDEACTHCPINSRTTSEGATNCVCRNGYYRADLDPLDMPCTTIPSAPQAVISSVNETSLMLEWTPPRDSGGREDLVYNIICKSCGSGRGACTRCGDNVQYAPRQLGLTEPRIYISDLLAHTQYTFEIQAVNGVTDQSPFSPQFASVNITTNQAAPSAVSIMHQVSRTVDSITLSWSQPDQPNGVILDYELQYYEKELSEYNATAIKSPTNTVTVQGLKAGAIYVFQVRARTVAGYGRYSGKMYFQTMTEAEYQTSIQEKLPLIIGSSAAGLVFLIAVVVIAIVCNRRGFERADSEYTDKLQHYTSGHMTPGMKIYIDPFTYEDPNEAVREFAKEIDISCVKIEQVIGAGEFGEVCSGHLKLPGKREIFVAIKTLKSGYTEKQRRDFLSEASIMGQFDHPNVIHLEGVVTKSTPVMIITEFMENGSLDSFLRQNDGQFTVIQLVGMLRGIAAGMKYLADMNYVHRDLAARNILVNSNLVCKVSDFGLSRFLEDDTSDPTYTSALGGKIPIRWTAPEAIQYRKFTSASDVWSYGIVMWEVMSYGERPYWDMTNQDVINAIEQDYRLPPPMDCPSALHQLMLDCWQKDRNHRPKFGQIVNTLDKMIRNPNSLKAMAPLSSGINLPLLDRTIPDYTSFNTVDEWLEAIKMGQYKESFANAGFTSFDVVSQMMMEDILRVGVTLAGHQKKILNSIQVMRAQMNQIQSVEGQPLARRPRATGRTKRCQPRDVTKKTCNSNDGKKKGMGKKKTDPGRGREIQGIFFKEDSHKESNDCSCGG
Serine/threonine-protein kinase 16 (Homo sapiens), sequence (O75716 whole entry): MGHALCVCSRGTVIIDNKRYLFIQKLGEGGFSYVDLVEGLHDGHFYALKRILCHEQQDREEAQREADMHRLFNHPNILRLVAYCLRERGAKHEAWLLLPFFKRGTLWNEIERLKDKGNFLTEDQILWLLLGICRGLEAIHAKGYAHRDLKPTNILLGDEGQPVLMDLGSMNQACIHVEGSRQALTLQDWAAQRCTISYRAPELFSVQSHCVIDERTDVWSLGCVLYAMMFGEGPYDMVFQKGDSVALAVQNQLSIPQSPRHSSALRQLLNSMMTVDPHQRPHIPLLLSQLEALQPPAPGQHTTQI

Activity [4]: 74%
Activity [5]: 103%
Activity [6]: 100%
Activity [7]: 95%
Activity [9]: 103%
Activity [10]: 113%
Activity [11]: 108%
Activity [12]: 99%
Activity [13]: 128%
Activity [14]: 114%
Activity [15]: 96%
Activity [16]: 100%
Activity [17]: 92%
Activity [18]: 102%
Activity [19]: 81%
Activity [20]: 101%
Activity [21]: 86%
Activity [22]: 93%
Activity [23]: 104%
Activity [24]: 90%
Activity [25]: 111%
Activity [26]: 113%
Activity [27]: 108%
Compound: Cc1ccc(-c2cc(C(=O)Nc3ccnc(Cl)c3)nn2-c2ccc3ccccc3n2)cc1
IC50 [1]: 1.6 µM
Activity (Huh-7): inactive
Activity [2]: 11.1%
Activity [3]: 27.8%
Activity [8]: 112%
